According to ChEMBL document CHEMBL1138570, “2-Acylhydrazino-5-arylpyrrole derivatives: synthesis and antifungal activity evaluation” (Eur J Med Chem, 2009):
≈ marks a conversion by molar mass, not a printed value.

How the values were obtained:
Pichia kudriavzevii [1] = assay: Antimicrobial activity against Candida krusei after 72 hrs by broth microdilution method; type: functional
Summary of the method: (§1)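 MFC: after MIC reading, a sample from each well was plated on Sabouraud dextrose agar and incubated 72 h at 35 °C. MFC was taken as the minimum concentration killing >99% of the original inoculum. The MIC step was NCCLS broth microdilution in MOPS-buffered RPMI 1640 (pH 7.0), with 2 ×10⁴ cells/mL, overnight at 35 °C.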

Candida parapsilosis [2] = assay: Antimicrobial activity against Candida parapsilosis after 72 hrs by broth microdilution method; type: functional; conditions: Lodderomyces parapsilosis; summary of the method: as §1
Nakaseomyces glabratus [3] = assay: Antimicrobial activity against Candida glabrata by broth microdilution method; type: functional
Summary of the method: (§2)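 MIC by NCCLS broth microdilution. Medium was RPMI 1640 with L-glutamine, buffered with 0.165 M MOPS at pH 7.0. Twofold drug dilutions ran 0.008–200 mg/L. Inoculum was set spectrophotometrically to 10⁶ CFU/mL, then diluted in medium to 2 ×10⁴ cells/mL. Plates were incubated overnight at 35 °C in humid air, agitated, and read visually and at 450 nm.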

Candida parapsilosis [4] = assay: Antimicrobial activity against Candida parapsilosis by broth microdilution method; type: functional; conditions: Lodderomyces parapsilosis; summary of the method: as §2
Nakaseomyces glabratus [5] = assay: Antimicrobial activity against Candida glabrata after 72 hrs by broth microdilution method; type: functional; summary of the method: as §1
Candida albicans [6] = assay: Antimicrobial activity against Candida albicans ATCC 10231 after 72 hrs by broth microdilution method; type: functional; conditions: ATCC 10231, 72 h; summary of the method: as §1
Candida albicans [7] = assay: Antimicrobial activity against Candida albicans ATCC 10231 by broth microdilution method; type: functional; summary of the method: as §2
Pichia kudriavzevii [8] = assay: Antimicrobial activity against Candida krusei by broth microdilution method; type: functional; summary of the method: as §2
[9] = Toxicity against human H460 cells assessed as growth inhibition at 10 uM; type: cell-based; conditions: NCI-H460 cells, read-out: GI
[10] = Toxicity against human MCF7 cells assessed as growth inhibition at 10 uM; type: cell-based; conditions: read-out: GI
[11] = Toxicity against human SF268 cells assessed as growth inhibition at 10 uM; type: cell-based; conditions: SF-268 cells, read-out: GI

| Compound | MFC (Pichia kudriavzevii [1]) [µg/mL] | MFC (Candida parapsilosis [2]) [µg/mL] | MIC (Nakaseomyces glabratus [3]) [µg/mL] | MIC (Candida parapsilosis [4]) [µg/mL] | MFC (Nakaseomyces glabratus [5]) [µg/mL] | MFC (Candida albicans [6]) [µg/mL] | MIC (Candida albicans [7]) [µg/mL] | MIC (Pichia kudriavzevii [8]) [µg/mL] | inhibition at 10 µM [9] [%] | inhibition at 10 µM [10] [%] | inhibition at 10 µM [11] [%] |
| --- | --- | --- | --- | --- | --- | --- | --- | --- | --- | --- | --- |
| CCC(=O)NNc1[nH]c(-c2ccc(OC)cc2)cc1C(=O)OC | 6.25 (≈ 19.7 µM) | 12.5 (≈ 39.4 µM) | 6.25 (≈ 19.7 µM) | 3.12 (≈ 9.83 µM) | 12.5 (≈ 39.4 µM) | 3.12 (≈ 9.83 µM) | 3.12 (≈ 9.83 µM) | 6.25 (≈ 19.7 µM) | – | – | – |
| CCOC(=O)NNc1[nH]c(-c2ccccc2)cc1C(=O)OC | 25 (≈ 82.4 µM) | 12.5 (≈ 41.2 µM) | 3.12 (≈ 10.3 µM) | 3.12 (≈ 10.3 µM) | 12.5 (≈ 41.2 µM) | 6.25 (≈ 20.6 µM) | 3.12 (≈ 10.3 µM) | 6.25 (≈ 20.6 µM) | – | – | – |
| CCOC(=O)NNc1[nH]c(-c2ccc(OC)cc2)cc1C(=O)OC | > 100 | > 100 | 12.5 (≈ 37.5 µM) | 25 (≈ 75 µM) | 50 (≈ 150 µM) | 6.25 (≈ 18.7 µM) | 3.12 (≈ 9.36 µM) | 50 (≈ 150 µM) | – | – | – |
| COCCC(=O)NNc1[nH]c(-c2ccccc2)cc1C(=O)OC | 25 (≈ 78.8 µM) | 100 (≈ 315 µM) | 6.25 (≈ 19.7 µM) | 12.5 (≈ 39.4 µM) | 25 (≈ 78.8 µM) | 12.5 (≈ 39.4 µM) | 6.25 (≈ 19.7 µM) | 12.5 (≈ 39.4 µM) | – | – | – |
| COCCC(=O)NNc1[nH]c(-c2ccccc2)cc1C#N | 12.5 (≈ 44 µM) | 25 (≈ 87.9 µM) | 3.25 (≈ 11.4 µM) | 6.25 (≈ 22 µM) | 12.5 (≈ 44 µM) | 6.25 (≈ 22 µM) | 6.25 (≈ 22 µM) | 6.25 (≈ 22 µM) | – | – | – |
| COC(=O)c1cc(-c2ccccc2)[nH]c1NNC(C)=O | 12.5 (≈ 45.7 µM) | 25 (≈ 91.5 µM) | 6.25 (≈ 22.9 µM) | 6.25 (≈ 22.9 µM) | 25 (≈ 91.5 µM) | 6.25 (≈ 22.9 µM) | 3.12 (≈ 11.4 µM) | 12.5 (≈ 45.7 µM) | – | – | – |
| COC(=O)c1cc(-c2ccc(OC)cc2)[nH]c1NNC(C)=O | 6.25 (≈ 20.6 µM) | 6.25 (≈ 20.6 µM) | 3.12 (≈ 10.3 µM) | 3.12 (≈ 10.3 µM) | 12.5 (≈ 41.2 µM) | 3.12 (≈ 10.3 µM) | 3.12 (≈ 10.3 µM) | 3.12 (≈ 10.3 µM) | 0 | 0 | 0 |
| CCC(=O)NNc1[nH]c(-c2ccc(OC)cc2)cc1C#N | 12.5 (≈ 44 µM) | 12.5 (≈ 44 µM) | 0.78 (≈ 2.74 µM) | 0.78 (≈ 2.74 µM) | 12.5 (≈ 44 µM) | 6.25 (≈ 22 µM) | 0.39 (≈ 1.37 µM) | 0.78 (≈ 2.74 µM) | 0 | 4.6 | 2.1 |
| COc1ccc(-c2cc(C#N)c(NNC(C)=O)[nH]2)cc1 | 3.12 (≈ 11.5 µM) | 6.25 (≈ 23.1 µM) | 3.12 (≈ 11.5 µM) | 3.12 (≈ 11.5 µM) | 12.5 (≈ 46.2 µM) | 6.25 (≈ 23.1 µM) | 1.56 (≈ 5.77 µM) | 1.56 (≈ 5.77 µM) | 0 | 0 | 0 |
| CCOC(=O)NNc1[nH]c(-c2ccc(OC)cc2)cc1C#N | 50 (≈ 166 µM) | 100 (≈ 333 µM) | 12.5 (≈ 41.6 µM) | 25 (≈ 83.2 µM) | 50 (≈ 166 µM) | 3.12 (≈ 10.4 µM) | 3.12 (≈ 10.4 µM) | 25 (≈ 83.2 µM) | 31 | 0.9 | 0 |
| COCC(=O)NNc1[nH]c(-c2ccccc2)cc1C#N | 25 (≈ 92.5 µM) | 6.25 (≈ 23.1 µM) | 25 (≈ 92.5 µM) | 6.25 (≈ 23.1 µM) | 50 (≈ 185 µM) | 6.25 (≈ 23.1 µM) | 6.25 (≈ 23.1 µM) | 6.25 (≈ 23.1 µM) | – | – | – |
| COCC(=O)NNc1[nH]c(-c2ccc(OC)cc2)cc1C#N | 12.5 (≈ 41.6 µM) | 12.5 (≈ 41.6 µM) | 25 (≈ 83.2 µM) | 6.25 (≈ 20.8 µM) | 50 (≈ 166 µM) | 6.25 (≈ 20.8 µM) | 6.25 (≈ 20.8 µM) | 6.25 (≈ 20.8 µM) | – | – | – |
| COCCC(=O)NNc1[nH]c(-c2ccc(OC)cc2)cc1C(=O)OC | 25 (≈ 72 µM) | 12.5 (≈ 36 µM) | 6.25 (≈ 18 µM) | 6.25 (≈ 18 µM) | 25 (≈ 72 µM) | 6.25 (≈ 18 µM) | 6.25 (≈ 18 µM) | 6.25 (≈ 18 µM) | – | – | – |
| CCC(=O)NNc1[nH]c(-c2ccccc2)cc1C(=O)OC | 25 (≈ 87 µM) | 12.5 (≈ 43.5 µM) | 6.25 (≈ 21.8 µM) | 6.25 (≈ 21.8 µM) | 25 (≈ 87 µM) | 6.25 (≈ 21.8 µM) | 3.12 (≈ 10.9 µM) | 12.5 (≈ 43.5 µM) | – | – | – |
| COCCC(=O)NNc1[nH]c(-c2ccc(OC)cc2)cc1C#N | 6.25 (≈ 19.9 µM) | 12.5 (≈ 39.8 µM) | 6.25 (≈ 19.9 µM) | 6.25 (≈ 19.9 µM) | 12.5 (≈ 39.8 µM) | 6.25 (≈ 19.9 µM) | 3.12 (≈ 9.93 µM) | 3.12 (≈ 9.93 µM) | – | – | – |
| CCOC(=O)NNc1[nH]c(-c2ccccc2)cc1C#N | 6.25 (≈ 23.1 µM) | 12.5 (≈ 46.2 µM) | 3.12 (≈ 11.5 µM) | 6.25 (≈ 23.1 µM) | 6.25 (≈ 23.1 µM) | 3.12 (≈ 11.5 µM) | 3.12 (≈ 11.5 µM) | 3.12 (≈ 11.5 µM) | – | – | – |
| C[C@@H]1[C@H](O)[C@@H](C)/C=C/C=C/C=C/C=C/C=C/C=C/C=C/[C@H](O[C@@H]2O[C@H](C)[C@@H](O)[C@H](N)[C@@H]2O)C[C@@H]2O[C@](O)(C[C@@H](O)C[C@@H](O)[C@H](O)CC[C@@H](O)C[C@@H](O)CC(=O)O[C@H]1C)C[C@H](O)[C@H]2C(=O)O [AMPHOTERICIN B] | 1.56 (≈ 1.69 µM) | 1.56 (≈ 1.69 µM) | 0.78 (≈ 0.844 µM) | 0.78 (≈ 0.844 µM) | 1.56 (≈ 1.69 µM) | 0.78 (≈ 0.844 µM) | 0.39 (≈ 0.422 µM) | 0.78 (≈ 0.844 µM) | – | – | – |
| OC(Cn1cncn1)(Cn1cncn1)c1ccc(F)cc1F [FLUCONAZOLE] | 50 (≈ 163 µM) | > 100 | 12.5 (≈ 40.8 µM) | 0.39 (≈ 1.27 µM) | > 100 | > 100 | 0.78 (≈ 2.55 µM) | 25 (≈ 81.6 µM) | – | – | – |
